In the library only some 4.1% were active in any assay of this set; here they are far more common.
SMARCA2 activ – SMARCA2 function activation, primary screen; MG213 cells, MMTV-luciferase reporter, dexamethasone, overnight; activation, % at 9.1 µM; AID 652017; actives 1% (n = 370,000); in the data active = activation above about 7.8%;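 note: 0% = vehicle wells and 100% = reference activator wells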
Efflux pump mplx – antifungal efflux pump inhibition, Nile Red retention; S. cerevisiae Candida pump triplex; AID 485275; inhibition, % at 10 µM; actives 0.44% (n = 330,000);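 active = plate passing quality check with inhibition over a set limit, or well fluorescence over plate mean plus 4 SD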;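 note: Nile Red retained in pooled yeast measured as flow cytometry median fluorescence; 0% = buffer negative control and 100% = Enniatin B positive control; higher means more Nile Red kept so more efflux inhibition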
Tb MetRS inh – Trypanosoma brucei MetRS inhibition; purified T. brucei MetRS, ATP depletion, Kinase-Glo luminescence; inhibition, % at 11.9 µM; actives 0.4% (n = 360,000); AID 624268;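 active = inhibition above a per-plate cutoff of the control wells' mean inhibition plus 3 SD, cut at about 5.5% in these data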;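 note: 0% = DMSO wells median and 100% = median of wells with control inhibitor compound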
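Material – parasite MetRS enzyme · Medium – HEPES-MgCl2-KCl buffer plus DTT, spermine, BSA, pyrophosphatase · Reagent – ATP, methionine and E. coli bulk tRNA substrates · Times – 15 min enzyme-compound preincubation, 2 h reaction, 10 min detection, 25 °C · Measured by – luminescence of leftover ATP · Evaluation – percent inhibition relative to median high and low control wells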
AHR activator – human AHR activation. AHR-responsive luciferase reporter cells, luminescence. activation, % at 5 µM. P35869. actives 2.5% (n = 320,000). AID 2796; in the data active = activation above about 47%;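 note: 0% = vehicle wells and 100% = reference agonist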
Target sequence (P35869 whole entry, looked up): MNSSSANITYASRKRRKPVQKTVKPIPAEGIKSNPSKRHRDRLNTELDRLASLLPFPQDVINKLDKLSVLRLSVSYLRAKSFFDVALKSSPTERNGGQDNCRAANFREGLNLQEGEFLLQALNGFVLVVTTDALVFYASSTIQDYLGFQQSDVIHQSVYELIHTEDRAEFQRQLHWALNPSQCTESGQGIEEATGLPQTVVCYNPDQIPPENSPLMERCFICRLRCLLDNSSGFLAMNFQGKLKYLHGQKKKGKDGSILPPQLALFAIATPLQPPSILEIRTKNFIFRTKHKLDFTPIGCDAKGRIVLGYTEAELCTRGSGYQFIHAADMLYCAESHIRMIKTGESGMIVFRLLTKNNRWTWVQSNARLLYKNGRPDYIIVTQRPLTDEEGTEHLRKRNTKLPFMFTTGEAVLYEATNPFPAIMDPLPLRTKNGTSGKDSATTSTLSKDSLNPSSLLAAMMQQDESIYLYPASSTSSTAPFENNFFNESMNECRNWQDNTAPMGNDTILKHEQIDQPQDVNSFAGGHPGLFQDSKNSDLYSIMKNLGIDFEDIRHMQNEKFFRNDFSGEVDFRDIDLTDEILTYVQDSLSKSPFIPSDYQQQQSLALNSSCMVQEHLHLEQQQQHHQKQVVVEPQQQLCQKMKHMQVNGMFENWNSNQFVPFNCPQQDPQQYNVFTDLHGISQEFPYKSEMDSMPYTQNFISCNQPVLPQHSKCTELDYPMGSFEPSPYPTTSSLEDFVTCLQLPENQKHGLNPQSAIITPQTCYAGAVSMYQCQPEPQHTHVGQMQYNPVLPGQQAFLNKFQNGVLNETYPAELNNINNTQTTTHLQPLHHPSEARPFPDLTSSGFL
H9c2 TAG inh – reduces triacylglycerol accumulation in H9c2 cells | Nile Red lipid (TAG) fluorescence; cells loaded with 200 µM oleic acid | inhibition, % at 12.5 µM | actives 0.66% (n = 230,000) | AID 651582;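 active = pattern-corrected inhibition of lipid staining of at least 50% with the nuclear-stain viability signal not falling by more than 50%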;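 note: 0% = DMSO wells and 100% = triacsin C control wells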
An asterisk follows results filed as active.

For CC(C)(C)c1ccc(C#C[C@@H]2C=C[C@@H](O)[C@@H](COC(=O)NCc3ccccc3)O2)cc1 the results were SMARCA2 activ 0.
For O=c1cc(-c2ccc(O)cc2)oc2ccc(O)cc12 the results were SMARCA2 activ 7.9*, Efflux pump mplx 0, Tb MetRS inh 0, AHR activator 1 and H9c2 TAG inh -11.
COC(=O)[C@]12C[C@H](CC(=O)NCCCCc3ccccc3)C(=O)N(CCC3=CCCCC3)C1=C[C@H](C(C)C)O[C@@H]2C1CC1 was read as SMARCA2 activ -5.
For Cc1ccc(-n2c(SCC(=O)c3ccccc3Cl)nnc2-c2cnccn2)cc1 the results were SMARCA2 activ 6.
Cc1cc(C)c(S(=O)(=O)/N=C2/C=C(SCC(=O)O)C(=O)c3ccccc32)cc1C was read as Tb MetRS inh 1 and H9c2 TAG inh -4.
For COC(=O)c1[nH]c2cc(C)ccc2c1NC(=O)CN1CCCc2ccccc21 the results were SMARCA2 activ 3, Efflux pump mplx 0, Tb MetRS inh 0 and AHR activator 67*.
For O=C1C=C(N2CCN(c3ccccn3)CC2)C(=O)c2c(O)ccc(O)c21 the results were SMARCA2 activ 0, Tb MetRS inh 0 and H9c2 TAG inh 45.
Brc1cccc(CN2CCN(c3ncc(Cc4ccccc4)cn3)CC2)n1 was read as SMARCA2 activ -4.
Screening O=C1c2ccccc2C(=O)C1c1nccc2ccccc12 returned SMARCA2 activ 6, Efflux pump mplx 0, Tb MetRS inh -1, AHR activator 51* and H9c2 TAG inh 22.
N/C(=N\OC(=O)c1cccc(Br)c1)c1ccccc1 was read as SMARCA2 activ 4, Efflux pump mplx 0, Tb MetRS inh -1 and AHR activator 74*.
`Nc1c(C(=O)Nc2ccc3c(c2)OCCO3)nnn1Cc1cccc(Br)c1` gave SMARCA2 activ 4, Efflux pump mplx 0, Tb MetRS inh 1, AHR activator 21 and H9c2 TAG inh 11.
`O=C(NC(=S)Nc1ccccc1O)c1ccc(-c2ccc(Cl)cc2)o1` gave SMARCA2 activ 2, Efflux pump mplx 0, Tb MetRS inh -1, AHR activator 67* and H9c2 TAG inh -4.
For Cc1ccc(-c2c(C#N)c(N)n3c(nc4ccccc43)c2C#N)cc1 the results were SMARCA2 activ -1, Efflux pump mplx 0, Tb MetRS inh -1, AHR activator 49* and H9c2 TAG inh -4.
`Cc1cc(NCc2ccccn2)n2ncc(-c3ccc(Cl)cc3)c2n1` gave SMARCA2 activ 3, Efflux pump mplx 0, Tb MetRS inh 0, AHR activator 76* and H9c2 TAG inh 38.
Screening COc1ccccc1C(=O)CSc1nnc(-c2ccncc2)n1-c1ccc(Cl)cc1 returned SMARCA2 activ -3.
Screening CN(C)c1ccc(/C=N/NC(=O)c2ccccc2)cc1 returned SMARCA2 activ 6, Efflux pump mplx 0, Tb MetRS inh 0 and AHR activator 47*.
`O=C1C[C@@H](c2ccccc2)N=C2N(Cc3ccc4c(c3)OCO4)C/C(=C/c3ccccc3)N12` gave SMARCA2 activ -1.
Cc1csc(NC(=O)c2cc3c(s2)-c2ccccc2OC3)n1 was read as SMARCA2 activ -2, Efflux pump mplx 0, Tb MetRS inh -1, AHR activator 68* and H9c2 TAG inh -11.
For O=C(CSc1nnc(-c2ccccc2)n1Cc1ccco1)Nc1ccc(Oc2ccccc2)cc1 the results were SMARCA2 activ -6.
`Cc1ccc2nc(-c3ccc(C#N)cc3)c(Cc3cccc(F)c3)n2c1` gave SMARCA2 activ 2.
For COc1cc(N2CCC(O)CC2)ccc1Nc1cc(Nc2ccccc2S(=O)(=O)C(C)C)c2cc[nH]c2n1 the results were SMARCA2 activ -6.
`Cc1cc(C)cc(N=C2NC(=O)/C(=C/c3cccs3)S2)c1` gave SMARCA2 activ 2, Efflux pump mplx 0, Tb MetRS inh -1 and AHR activator 56*.
Screening O=C(Nc1nnc(-c2cccc(F)c2)s1)Nc1ccccc1F returned SMARCA2 activ 0, Efflux pump mplx 0, Tb MetRS inh -1 and AHR activator -1.
`COc1ccc(Oc2c(Br)cnn(Cc3cccc4ccccc34)c2=O)cc1` gave SMARCA2 activ 0.
For Cc1ccc2c(c1)-c1cc(C)nn1C(c1ccc3c(c1)OCO3)N2 (centres undefined) the results were SMARCA2 activ 0, Efflux pump mplx 0, Tb MetRS inh -1 and AHR activator 94*.
For CCCCCCCCCCCCCCCC[n+]1cccc2ccccc21 the results were SMARCA2 activ -11, Efflux pump mplx 1.1*, Tb MetRS inh -1 and AHR activator -8.
Screening N=c1c2c(-c3ccccc3)c(-c3ccccc3)n(Cc3ccco3)c2ncn1Cc1ccccc1 returned SMARCA2 activ 2, Efflux pump mplx 0, Tb MetRS inh -1, AHR activator 0 and H9c2 TAG inh -23.
`N#Cc1cc(-c2ccccc2)nc(N2CCNCC2)n1` gave SMARCA2 activ 0, Efflux pump mplx 0, Tb MetRS inh 0, AHR activator 50* and H9c2 TAG inh 3.
Screening COc1cc(OC)cc(C(=O)Nc2cccnc2)c1 returned SMARCA2 activ 0, Efflux pump mplx 0, Tb MetRS inh 0, AHR activator 59* and H9c2 TAG inh 2.
For Cc1ccc(-c2c(NC(=O)C3CC3)nc3ncccn23)cc1 the results were SMARCA2 activ 0.
COc1ccccc1CC(=O)Nc1cccc2ccccc12 was read as SMARCA2 activ -1, Efflux pump mplx 0, Tb MetRS inh 1, AHR activator -1 and H9c2 TAG inh 2.
Screening COc1ccc2sc(-c3ccccc3OC)c(C#CC(C)(C)O)c2c1 returned SMARCA2 activ 2, Efflux pump mplx 0, Tb MetRS inh 0, AHR activator 26 and H9c2 TAG inh 2.
Cc1nccc(-c2ccc3c(c2)OCO3)n1 was read as SMARCA2 activ 1, Efflux pump mplx 0, Tb MetRS inh 0, AHR activator 58* and H9c2 TAG inh 9.
O=C(/C=C/c1ccc(Br)cc1)Nc1ccc(S(=O)(=O)Nc2ncccn2)cc1 was read as SMARCA2 activ 0, Efflux pump mplx 0, Tb MetRS inh -1, AHR activator 1 and H9c2 TAG inh 2.
Screening COC(=O)[C@]12C[C@H](CC(=O)N3CCN(C(=O)c4ccco4)CC3)C(=O)N(Cc3ccccc3)C1=C[C@H](C(C)C)O[C@@H]2C1CC1 returned SMARCA2 activ -2.

Compound activity: PubChem BioAssay, several laboratories
